In test [1] the target is T1, Complement C1r subcomponent (Homo sapiens, UniProt P00736).
T1 sequence (P00736 whole entry): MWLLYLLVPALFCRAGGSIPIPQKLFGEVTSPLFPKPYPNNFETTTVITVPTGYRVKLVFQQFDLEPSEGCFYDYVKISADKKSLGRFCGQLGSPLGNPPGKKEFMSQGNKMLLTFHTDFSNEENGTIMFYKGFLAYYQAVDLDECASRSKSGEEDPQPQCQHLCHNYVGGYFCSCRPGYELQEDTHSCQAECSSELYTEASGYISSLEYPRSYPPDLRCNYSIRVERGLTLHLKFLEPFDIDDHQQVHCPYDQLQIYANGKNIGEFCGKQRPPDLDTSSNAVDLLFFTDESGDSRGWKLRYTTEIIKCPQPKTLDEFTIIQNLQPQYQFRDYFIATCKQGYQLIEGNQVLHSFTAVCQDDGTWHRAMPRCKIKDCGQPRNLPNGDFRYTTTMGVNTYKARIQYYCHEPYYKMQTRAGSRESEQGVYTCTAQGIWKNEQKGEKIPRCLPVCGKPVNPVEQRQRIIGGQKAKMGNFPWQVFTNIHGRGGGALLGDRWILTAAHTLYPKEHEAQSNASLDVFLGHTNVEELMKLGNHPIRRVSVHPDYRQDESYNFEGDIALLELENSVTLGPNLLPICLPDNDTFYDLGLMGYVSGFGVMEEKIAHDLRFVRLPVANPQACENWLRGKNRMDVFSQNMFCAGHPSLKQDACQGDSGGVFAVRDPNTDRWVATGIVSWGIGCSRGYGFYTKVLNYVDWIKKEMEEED

Test [2] addresses T1, Complement C1r subcomponent. Kind of test: 50% inhibition of human C1r serine protease after 60 mins using Cbz-Gly-Arg-S-Bzl as substrate. The essentials:
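Compound (DMSO) preincubated 60 min at room temperature in 150 mM Tris pH 7.5, then substrate (1.5 mM stock Cbz-Gly-Arg-S-Bzl in DMSO/H2O 3:7), DTNB (0.75 mM stock) and purified human C1r (20 μg/mL stock, 10 mM Tris pH 7.4) added. Read kinetically at 405 nm after 30 s; no-enzyme background wells; triplicates per concentration; IC50 reported.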

Test [3] addresses T2, Serine protease 1 (Bos taurus, UniProt P00760).
T2 sequence (P00760 whole entry): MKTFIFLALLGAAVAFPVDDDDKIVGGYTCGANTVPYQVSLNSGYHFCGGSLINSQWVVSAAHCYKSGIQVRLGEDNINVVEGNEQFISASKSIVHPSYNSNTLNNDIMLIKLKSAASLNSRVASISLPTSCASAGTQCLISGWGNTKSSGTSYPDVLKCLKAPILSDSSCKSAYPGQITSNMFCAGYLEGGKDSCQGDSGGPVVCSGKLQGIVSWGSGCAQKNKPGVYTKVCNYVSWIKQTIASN
Description: Concentration of compound required to inhibit 50% trypsin derived from bovine pancreas. The essentials:
(§1)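 Bovine pancreatic trypsin (1.25 μg) with casein 0.5 mg/mL, 20 mM dithiothreitol, 50 mM Tris-HCl pH 7.4, at various inhibitor concentrations; 60 min, 25 °C caseinolysis, colorimetric development, absorbance 595 nm. IC50 from percent inhibition versus log [inhibitor]; mean of two to four determinations, ranges within 20%.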

The nature of test [4]: The compound was examined in a functional assay using erythrocyte hemolysis as a functional end point of complement inhibition. Also on record: species or system Ovis aries; concentration or dose not given beside the values. The essentials: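 Compound added to standardized antibody-sensitized sheep erythrocyte suspension (commercial complement kit), incubated 60 min at 25 °C, centrifuged; supernatant absorbance read at 405 nm. Expressed as percent of control at 200 μM.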

The target of test [5] is T2, Serine protease 1. Kind of test: The compound was evaluated to inhibit trypsin and is expressed in IC50 (The concentration required to inhibit 50% of the enzyme). An outline of the steps: as §1

Regarding `O=c1oc(NCCc2ccccc2I)nc2ccccc12`, in test [1], the IC50 was greater than 62.5 µM.

Regarding `O=c1oc(Nc2ccccc2Cl)nc2ccccc12`, inhibition in test [2] was half-maximal at 8 µM (IC50). Turning to `O=c1oc(Nc2ccccc2I)nc2cc([N+](=O)[O-])ccc12`, the IC50 was 7.8 µM in test [2], greater than 100 µM at Serine protease 1 [3] and 0.8 µM in test [1]. Besides, the “Hemolysis (% of control)” value in test [4] was determined as 126%. Take `COc1cc2nc(Nc3ccccc3I)oc(=O)c2cc1OC`: the IC50 in test [2] and in test [1] was 47 µM each time. Molecule `Cc1ccc2c(=O)oc(Nc3ccccc3Cl)nc2c1` gave an IC50 in test [2] of 0.9 µM. On to `O=c1oc(Nc2ccccc2I)nc2ccc(Cl)cc12`, for which the IC50 in test [2] is greater than 62.5 µM. For the molecule `Cc1ccc2c(=O)oc(Nc3ccccc3I)nc2c1`, the IC50 in test [2] is 1.5 µM; against Serine protease 1 [3], greater than 100 µM. For the same molecule, in test [4], the “Hemolysis (% of control)” value turned out to be 114%.

As for `O=c1oc(Nc2c(Cl)cccc2Cl)nc2ccccc12`, the half-inhibitory concentration (IC50) in test [2] and in test [1] was 0.9 µM throughout. For the molecule `O=c1oc(Nc2ccccc2OC(F)(F)F)nc2ccccc12`, the IC50 in test [2] is greater than 62.5 µM. As to `CN(C)c1ccc2c(=O)oc(Nc3ccccc3I)nc2c1`, the half-inhibitory concentration (IC50) in test [1] was greater than 62.5 µM. The same measure, in the same setting: with `COc1ccc2c(=O)oc(Nc3ccccc3I)nc2c1` the figure was greater than 62.5 µM. For the molecule `O=c1oc(Nc2ccccc2I)nc2cc(C(F)(F)F)ccc12`, the IC50 in test [2] is 4 µM; against Serine protease 1 [3], greater than 100 µM. In addition, the “Hemolysis (% of control)” value in test [4] turned out to be 146%. In test [1], `Cc1ccc2nc(Nc3ccccc3I)oc(=O)c2c1` returned a 50% inhibitory concentration (IC50) greater than 62.5 µM. In turn, `O=c1oc(-c2ccccc2I)nc2ccccc12` had a half-maximal inhibitory concentration (IC50) on Serine protease 1 [3] of 15.3 µM. Also, in test [4], the “Hemolysis (% of control)” value was determined as 61%. On to `O=c1oc(Nc2ccccc2I)nc2cc(C3CCCCC3)ccc12`, for which the 50% inhibitory concentration (IC50) in test [1] was greater than 62.5 µM. On the same count and under the same terms, with `CC(C)c1ccc2c(=O)oc(Nc3ccccc3I)nc2c1` the figure was greater than 62.5 µM. Molecule `Cc1ccccc1Nc1nc2ccccc2c(=O)o1` displayed a half-maximal inhibitory concentration (IC50) in test [2] of 38 µM. In turn, `O=c1oc(Nc2ccccc2I)nc2cc(Cl)ccc12` registered an IC50 in test [2] of 0.9 µM. Regarding `O=c1oc(Nc2ccccc2I)nc2cc(F)ccc12`, the IC50 is 2.8 µM in test [2], greater than 100 µM at Serine protease 1 [3] and 1.7 µM in test [1].

For the molecule `O=c1oc(Nc2c(Cl)cccc2Cl)nc2cc(C(F)(F)F)ccc12`, the IC50 in test [2] was 4.2 µM; against Serine protease 1 [3], 87.1 µM; in test [1] it was 1.5 µM. Further, the “Hemolysis (% of control)” value in test [4] stood at 120%. For the molecule `O=c1oc(Nc2ccccc2Cl)nc2cc([N+](=O)[O-])ccc12`, in test [2], the IC50 is greater than 62.5 µM.

In the case of `O=c1oc(Nc2ccccc2I)nc2cc(Cl)c(Cl)cc12`, the half-maximal inhibitory concentration (IC50) in test [2] was greater than 62.5 µM.

In turn, `O=c1oc(Nc2c(Cl)cccc2Cl)nc2cc(Cl)ccc12` registered a concentration for half-maximal inhibition (IC50) in test [2] of 0.9 µM. Consider `CNc1nc2ccccc2c(=O)o1`, for which the IC50 in test [1] is greater than 62.5 µM. The molecule `O=c1oc(Nc2ccccc2I)nc2cc(F)c(F)cc12` returned an IC50 in test [2] greater than 62.5 µM. With `Cc1cccc2nc(NC(C)C)oc(=O)c12`, in test [1], the half-inhibitory concentration (IC50) was greater than 62.5 µM.

The molecule `COc1ccc2nc(Nc3ccccc3I)oc(=O)c2c1` returned an IC50 in test [2] greater than 62.5 µM. With `CN(c1nc2ccccc2c(=O)o1)c1ccccc1I`, the figures for the IC50 (in test [2]; at Serine protease 1 [3]) were 16.6 µM and 4.5 µM, respectively. Besides, in test [4], the “Hemolysis (% of control)” value stood at 72%.

With `O=c1oc(Nc2ccccc2I)nc2cc3ccccc3cc12`, the IC50 in test [2] amounted to 16.6 µM; in test [1], 0.2 µM.

Molecule `O=c1oc(NCc2ccccc2I)nc2ccccc12` returned an IC50 in test [1] greater than 62.6 µM. As for `Nc1nc2ccccc2c(=O)o1`, the 50% inhibitory concentration (IC50) in test [1] is greater than 62.5 µM. Regarding `Cc1cccc(C)c1Nc1nc2ccccc2c(=O)o1`, in test [1], the IC50 is greater than 62.5 µM. As for `O=c1oc(Nc2ccccc2Cl)nc2cc(Cl)c(Cl)cc12`, the 50% inhibitory concentration (IC50) in test [2] is greater than 62.5 µM. In the case of `O=c1oc(Nc2ccccc2I)nc2cc(Cl)cc(Cl)c12`, the concentration for half-maximal inhibition (IC50) in test [1] was greater than 62.5 µM. For the molecule `O=c1oc(Nc2ccccc2Br)nc2ccccc12`, the IC50 in test [2] was 15.2 µM; against Serine protease 1 [3], greater than 100 µM. On to `O=c1oc(Nc2ccccc2Cl)nc2cc(Cl)ccc12`, for which the IC50 in test [2] was 0.8 µM; against Serine protease 1 [3], greater than 100 µM; in test [1], 0.8 µM. Further, the “Hemolysis (% of control)” value in test [4] is given as 138%. On to `O=c1oc(Nc2cc(Cl)ccc2Cl)nc2ccccc12`, for which the IC50 in test [2] is 2 µM; against Serine protease 1 [3], greater than 100 µM; in test [1] it was 2 µM. In test [4], the “Hemolysis (% of control)” value stood at 131%. In test [1], `CSc1ccccc1Nc1nc2ccccc2c(=O)o1` gave a concentration for half-maximal inhibition (IC50) greater than 62.5 µM. The same measure, in the same setting: with `CCN(c1nc2ccccc2c(=O)o1)c1ccccc1I` the figure was greater than 62.5 µM; with `Cc1cccc2nc(Nc3ccccc3I)oc(=O)c12`, greater than 62.5 µM.

In test [2], `O=c1oc(Nc2ccccc2I)nc2ccccc12` registered an IC50 of 14.7 µM.

In test [2], `O=c1oc(Nc2ccccc2I)nc2cccc(Cl)c12` gave an IC50 greater than 62.5 µM. At Serine protease 1 [5], `N=C(N)c1ccc2cc(OC(=O)c3ccc(N=C(N)N)cc3)ccc2c1` [NAFAMOSTAT] came in with an IC50 of 0.017 µM.

The values are drawn from ChEMBL document CHEMBL1131375, “2-amino-4H-3,1-benzoxazin-4-ones as inhibitors of C1r serine protease” (J Med Chem, 1998).
